The nature of data set [1]: Cytotoxicity against mouse ScN2a-cl3 cells assessed as cell viability after 5 days by calcein cell viability assay. Particulars: n2a-cl3, 120 h, read-out: LC50 (the source's name). It is filed as cell-based. The procedure, abridged:
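Viability of RML prion-infected ScN2a-cl3 cells was read with the fluorescent probe calcein-AM. It was run alongside each PrPSc ELISA EC50 measurement to rule out cytotoxicity, and LC50 was derived from 3 tests.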

Data set [2] is described as follows: Antiprion activity against sheep RML prion protein-infected in mouse ScN2a-cl3 cells assessed as reduction of PrPSc level after 5 days by ELISA. It is filed as cell-based. Particulars: Ovis aries, N2a-cl3, 120 h. The procedure, abridged: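 RML prion-infected murine neuroblastoma ScN2a-cl3 cells. PrPSc levels were measured by ELISA, and EC50 was derived from 3 tests. Cell viability was run alongside each EC50 measurement in the same cells using calcein-AM fluorescence, to exclude cytotoxicity.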

Data set [3] relates to N2a-cl3. The experiment in a line: Antiprion activity against sheep RML prion protein-infected in mouse ScN2a-cl3 cells assessed as reduction of PrPSc level after 5 days by ELISA relative to control. The class given is cell-based. The arrangement: concentration or dose not given beside the values. The note with it: Ovis aries, dose or concentration not given here. On the technique in general: In an ELISA, binding on a coated surface is turned into a signal by an enzyme label.

Data set [4] relates to Liver microsomes. As to the kind of experiment: Metabolic stability in human liver microsomes assessed as half life by LC-MS analysis. It is filed as ADME, Microsome. (Liver microsomes are a subcellular fraction often used to study metabolism.)
In data set [5] the test system is Liver. The experiment in a line: Metabolic stability in mouse liver microsomes assessed as half life by LC-MS analysis. The class given is ADME, Microsome.
Data set [6] in a line: AUC (0 to 6 hrs) in wild type FVB mouse plasma at 10 mg/kg, po by LC-MS analysis. It is filed as ADME, organism-based. The arrangement: time < 6 hr, dose 10 mg/kg, route oral.
In data set [7] the test system is Brain. As to the kind of experiment: (§1) AUC (0 to 6 hrs) in wild type FVB mouse brain at 10 mg/kg, po by LC-MS analysis. The class given is ADME, organism-based. More on the design: time < 6 hr, dose 10 mg/kg, route oral. The note with it: in vivo, 6 h.
Data set [8] is described as follows: Cmax in wild type FVB mouse brain at 10 mg/kg, po by LC-MS analysis. It is filed as ADME, organism-based. More on the design: dose 10 mg/kg, route oral.
Data set [9] concerns Plasma. As to the kind of experiment: (§2) Cmax in wild type FVB mouse plasma at 10 mg/kg, po by LC-MS analysis. It is filed as ADME, organism-based. More on the design: dose 10 mg/kg, route oral. The note with it: in vivo.
Data set [10] is described as follows: as §2. More on the design: dose 10 mg/kg, route oral. Particulars: FVB, plasma. The class given is ADME, organism-based.
A short description of data set [11]: as §1. It is filed as ADME, organism-based. The arrangement: time < 6 hr, dose 10 mg/kg, route oral. Particulars: FVB, brain.

Bounds are passed on as bounds.

One may read the EC50 as the concentration that produces a half-maximal response. In the case of `c1cncc(CN2CCN(c3ccc(-c4ncco4)cc3)CC2)c1`, in [1], the CC50 is greater than 10 µM. Besides, in data set [2], the EC50 was greater than 10 µM.

By inhibition is commonly meant the change of the read-out against control, counted positive when it falls. In the case of `COc1ccc(N2CCN(Cc3cccs3)CC2)cc1`, the inhibition in data set [3] amounted to 16%.

Regarding `CC(=O)c1ccc(N2CCN(Cc3ccco3)CC2)cc1`, the inhibition in data set [3] is 96%.

As for `Cc1ccc(CN2CCN(c3ccc(-c4nc5ccccc5o4)cc3)CC2)cn1`, in [1], the CC50 was greater than 10 µM. For the same compound, the EC50 in data set [2] is greater than 10 µM.

For the compound `Cc1ccc(CN2CCN(c3ccc(-c4ncco4)cc3)CC2)o1`, in data set [1], the CC50 was greater than 10 µM. Moreover, in [2], the EC50 is greater than 10 µM.

Regarding `c1ccc(CN2CCN(c3ccccc3)CC2)cc1`, the inhibition in data set [3] stood at 5%.

Regarding `COc1cccc(N2CCN(Cc3cccnc3)CC2)c1`, the EC50 in data set [2] is greater than 32 µM.

For the compound `CC(=O)c1ccc(N2CCN(Cc3ccccc3)CC2)cc1`, the EC50 in data set [2] was determined as 0.71 µM. Besides, the inhibition in data set [3] came out at 94%.

Broadly, the AUC(0-t) is exposure summed from dosing to a finite time, without extrapolation to infinity. Broadly, the AUC is concentration integrated over time. One may read the Cmax as the highest concentration seen after dosing. Take `Fc1ccc(CN2CCN(c3ccc(-c4nc5ccccc5o4)cc3)CC2)cn1`: the t1/2 in [4] is 43.6 min; in data set [5], 7.3 min. Besides, the AUC(0-t) at 6 h in data set [6] amounted to 1200 nM·h. The compound also yielded an AUC in data set [7] of 1300 nM·h. In [8], this compound returned a Cmax of 0.4 µM. Further, the CC50 in [1] was greater than 10 µM. In addition, the EC50 in data set [2] was 0.4 µM.

Consider `Fc1ccccc1N1CCN(Cc2cccnc2)CC1`, for which, in data set [2], the EC50 was greater than 32 µM.

As to `Clc1cccc(N2CCN(Cc3ccccc3)CC2)c1`, in [3], the inhibition stood at 7%.

As to `Fc1ccc(N2CCN(Cc3ccccc3)CC2)cc1`, the inhibition in data set [3] worked out at 7%.

Turning to `c1csc(CN2CCN(c3ccc(-c4nc5ccccc5o4)cc3)CC2)c1`, the CC50 in [1] was greater than 10 µM. Besides, the EC50 in data set [2] turned out to be 4.2 µM.

Consider `c1cncc(CN2CCN(c3ccc(-c4nc5ccccc5s4)cc3)CC2)c1`, for which the t1/2 in data set [4] is recorded as 34.3 min; in data set [5], 17.3 min. Besides, in [6], the AUC(0-t) at 6 h came out at 2700 nM·h. Besides, the Cmax in [9] was 0.6 µM; in [8] it was 3 µM. Besides, in data set [7], the AUC turned out to be 14400 nM·h. In [1], the CC50 was greater than 10 µM. For the same compound, the EC50 in data set [2] stood at 0.4 µM.

`CC(=O)c1ccc(N2CCN(Cc3cccnc3)CC2)cc1`: in data set [3], the inhibition came out at 73%.

Consider `c1csc(CN2CCN(c3ccc(-c4ncco4)cc3)CC2)c1`, for which the CC50 in data set [1] was greater than 10 µM. Also, the EC50 in [2] was greater than 10 µM.

Regarding `Cc1ccc(CN2CCN(c3ccc(-c4nc5ccccc5o4)cc3)CC2)o1`, the CC50 in data set [1] was greater than 10 µM. For the same compound, the EC50 in data set [2] came out at 3.3 µM.

Take `CC(=O)c1ccc(N2CCN(Cc3cccs3)CC2)cc1`: the EC50 in data set [2] is 1.95 µM. The inhibition in [3] amounted to 91%.

`COc1ccccc1N1CCN(Cc2cccnc2)CC1`: the EC50 in [2] is greater than 32 µM.

On to `Clc1cccc(N2CCN(Cc3ccco3)CC2)c1`, for which the inhibition in [3] came to 6%.

`COc1ccc(N2CCN(Cc3cccnc3)CC2)cc1`: the EC50 in [2] is greater than 32 µM. Also, the inhibition in [3] came out at 10%.

Turning to `Clc1ccc(N2CCN(Cc3ccccc3)CC2)cc1`, the inhibition in data set [3] is 6%.

For `c1cncc(CN2CCN(c3ccc(-c4nc5ccccc5o4)cc3)CC2)c1`, the t1/2 in [4] is 50.2 min; in data set [5] it was 9.2 min. In [6], this compound gave an AUC(0-t) at 6 h of 4200 nM·h. The values for the Cmax in [10] and in [8] were 0.9 µM and 3.6 µM, respectively. The AUC in [7] was 14200 nM·h. Also, the CC50 in data set [1] is greater than 10 µM. Moreover, the EC50 in data set [2] turned out to be 0.3 µM.

On to `COc1ccc(N2CCN(Cc3ccccc3)CC2)cc1`, for which, in data set [3], the inhibition came out at 7%.

Regarding `Clc1ccc(N2CCN(Cc3cccnc3)CC2)cc1`, the inhibition in data set [3] came out at 0%.

`c1ccc(N2CCN(Cc3cccnc3)CC2)cc1`: the inhibition in [3] was 4%.

For `Clc1cccc(N2CCN(Cc3cc(Br)cs3)CC2)c1`, the inhibition in [3] amounted to 34%.

As for `Clc1ccc(N2CCN(Cc3ccco3)CC2)cc1`, in data set [3], the inhibition was 13%.

In the case of `CC(=O)c1ccc(N2CCN(Cc3sccc3C)CC2)cc1`, the inhibition in data set [3] amounted to 78%.

Regarding `Fc1ccc(N2CCN(Cc3cccnc3)CC2)cc1`, the EC50 in data set [2] is greater than 32 µM. The inhibition in [3] is 27%.

In the case of `Clc1cccc(N2CCN(Cc3cccnc3)CC2)c1`, the EC50 in data set [2] is greater than 32 µM. Moreover, the inhibition in data set [3] stood at 4%.

Take `COc1ccc(N2CCN(Cc3ccc(Br)o3)CC2)cc1`: the inhibition in data set [3] turned out to be 6%.

For the compound `CC(=O)c1ccc(N2CCN(Cc3ccc(C)o3)CC2)cc1`, the EC50 in [2] came to 4.62 µM. In addition, the inhibition in data set [3] is 78%.

With `Clc1ccc(N2CCN(Cc3ccc(Br)s3)CC2)cc1`, the inhibition in data set [3] came out at 12%.

With `COc1ccc(CN2CCN(c3ccc(-c4nc5ccccc5o4)cc3)CC2)cn1`, the t1/2 is greater than 60 min in data set [4] and 25.2 min in data set [5]. Moreover, the values for the AUC(0-t) at 6 h in data set [6] and in data set [11] were 1100 nM·h and 3000 nM·h, respectively. For the same compound, the Cmax is 0.7 µM in [10] and 1.6 µM in data set [8]. Moreover, the CC50 in [1] was greater than 10 µM. Moreover, in data set [2], the EC50 was 1.1 µM.

Source of the values: ChEMBL document CHEMBL2331469, “Discovery and Preliminary SAR of Arylpiperazines as Novel, Brainpenetrant Antiprion Compounds” (ACS Med Chem Lett, 2013).
